According to the EternaBench riboswitch data:

System: MS2 coat protein
Assay: apparent Kd, MS2 coat protein; higher = weaker binding; RNA-MaP array; FMN 200 µM where present
Outline: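 In 100 mM Tris-HCl pH 7.5, 80 mM KCl, 4 mM MgCl2, BSA, DTT, yeast tRNA and Tween-20, SNAP-549-labelled MS2 coat protein was titrated from 0.7 or 1.5 nM, doubling to 3 µM, over designs transcribed by stalled E. coli RNA polymerase on Illumina sequencing-chip clusters. This was done first without ligand, then with ligand held constant. After green signal was normalised to red-channel RNA signal and control-cluster median Fmax, the apparent Kd was taken as the median of filtered per-cluster binding-curve fits.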

[1] = designed as: OFF switch for flavin mononucleotide, no ligand
[2] = ligand present: flavin mononucleotide, designed as: OFF switch for flavin mononucleotide
[3] = designed as: ON switch for flavin mononucleotide, no ligand
[4] = ligand present: flavin mononucleotide, designed as: ON switch for flavin mononucleotide

Row | Sequence | apparent Kd [1] [nM] | apparent Kd [2] [nM] | apparent Kd [3] [nM] | apparent Kd [4] [nM]
1 | UCAUGAAGGGCAGGAUAUGGACAUGAGGAUCACCCAUGUACAUGGGAUUAUAUACUGAAUUUAUACUAGAAGGGUUACAUAAAU | 31 | 18.1 |  | 
2 | GGCAGACAUGAGGAUCACCCAUGUCGGCCGUUAGGAGGAUAUCGGUGAUAUCUGUCUCGCCGAGAAGGUUUAAUUA |  |  | 11.5 | 12.1
3 | AUAUCUAUAUCAGGAUAUGGACAGGCCUGUCCGUAUUGAGACAGUAACAUGAGGAUCACCCAUGUCCAGAAGGGAUCUAUAUAU | 53.7 | 45.7 |  | 
4 | AUACCUUAUGAGAAGGCGAUCAUGAAACAUGAUCGAGGAUAUCAUGUAAACAUGAGGAUCACCCAUGUAUGGGUAUUAUGGUAC |  |  | 28.4 | 9.72
5 | GGCAGACAUGAGGAUCACCCAUGUCAGGAUAUUAGGCGAUCGUCGAUAGACGAUAGCCUGAGAAGGGACAUGCC | 23.8 | 54.1 |  | 
6 | CCUGUGUGAGGAUAUGGUGUUGGCCACAAGGAAUAGCUCCUCCAGAAGGCACAUGAGGAUCACCCAUGUCGUGG | 17.6 | 80.3 |  | 
7 | ACUUUACGAGGAUAUACUGUCGGGCCUCGGGCGUACAUGCGACAUGAGGAUCACCCAUGUAGAAGGCGUUUACU | 33.1 | 119 |  | 
8 | ACUUACUGAGGAUAUACAUAGAUUUACAUGAGGAUCACCCAUGUUCCUCUAUGUAUAUAUGUAGAAGGCAGAAGUU | 26.3 | 97.8 |  | 
9 | CAGGUCUGAGGAUAUCCAUCUUCAUACAUGAGGAUCACCCAUGUUUACCUUUGGGUUUUCGGAGAAGGCAGUUUUU | 273 | 370 |  | 
10 | CCUUCACAUGAGGAUCACCCAUGUCCUAGUCCGUCAGGAUAUAGCCUGCAUCCGCUGUGGCUAGAAGGGACUGCUG |  |  | 135 | 207
11 | AUAUAUAUAUCAGGAUAUGGACAGGCCUGUUCGUAUUAAGACAUUAACAUGAGGAUCACCCAUGUCCAGAAGGGAUAUAUAUAU | 109 | 86.9 |  | 
12 | AUCAGCUCGUCAGGAUAUAUGUCACUGCUUCGGCAGUGUGGUAAGAUCACAUGAGGAUCACCCAUGUAGAAGGGACGAGCUGAU | 29.7 | 78 |  | 
13 | GCCAUCGGGUGAGGAUAUAAAAUUAUGAUUAAAUUAGAAGGCAUCUCAUAAGACAUGAGGAUCACCCAUGUAGUUAAGAUGGCA |  |  | 90.6 | 31.9
14 | AACCUAUUACAGAAGGCCAGCUACAUGAGGAUCACCCAUGUCGAGUCAUGGAGGAUAUGUAGUAAUUCACUCGCAGAUGAGUAC |  |  | 29.8 | 5.33
15 | CUCCAGCAAGGAUAUACAUGAGGAUCACCCAUGUAAAGACAAGAGUUGGGAGACGCAUGUAGAAGGUGCACAUC | 38.2 | 69 |  | 
16 | CCAGGCUGUGUGAGGAUAUGCUGGUCCUUGGAUCAGCAGAAGGCACAUGAGGAUCACCCAUGUGAAUAGCUUGG | 16.9 | 30 |  | 
17 | UUACAUACAAAUGUACAUGAGGAUCACCCAUGUUUGUUGGGAAGAAGGGUAACAGUACUACACAUACAGGAUAUUUCACAAAUA |  |  | 54 | 34
18 | AAAAGAACGGCAGGAUAUGCAAGCACUGACCUCCCAAAAUAAAGAAACAUGAGGAUCACCCAUGUGCAGAAGGGCCAAAAGUGC | 13.6 | 12.3 |  | 
19 | GGCAUACAUGAGGAUCACCCAUGUAACCUGCACUAAGGAUAUGGCGUGGCCCAUGGCUACCCAGAAGGUAGAUAAA |  |  | 136 | 195
20 | CAUCUAUUUAGAGGAUAUGGUGACGAAAAGCUACCAGAAGGCUAAGUACAUGAGGAUCACCCAUGUGCGUGGGCGCUUAGGGUC | 9.93 | 47.8 |  | 
21 | AUGAGAAAAGCAGGAUAUCUAUUGGCUCAGAAACAUGAGGAUCACCCAUGUAGAGAAGGGCUAAGACCGACUCUUCGGAGUUGA | 5.68 | 6.51 |  | 

Row | Sequence | apparent Kd [1] [nM] | apparent Kd [2] [nM] | apparent Kd [3] [nM] | apparent Kd [4] [nM]
22 | CACCGUUACAGAGGAUAUCUUACAUGAGGAUCACCCAUGUAAUAAAUGAGAAUUUCGGAUGUAUGAGAGAAGGCUGGAAUCGGC | 23.2 | 22 |  | 
23 | UAUUCAUUCAGAGGAUAUUGUUUAUCUCUAUUUCAAGAAGGCUGAUUUUACUACUUACUUAUGAAACAUGAGGAUCACCCAUGU |  |  | 25.6 | 17.5
24 | GCCAGUUAUGUAGGAUAUGCGCAGCGAGCCUGAGCAGAAGGACAUGAGGAUCACCCAUGUGUUGCGGUUUGAGUACUGAUCGCU | 24.6 | 130 |  | 
25 | ACAUUAGUACCACAUGUAUUACAUGAGGAUCACCCAUGUAACUAGGAUAUGUAUUAGAAUUUACAACAGAAGGAGUUAAUAUGU | 9.8 | 11.9 |  | 
26 | GCUCGAUGCGCUGAGCACAUGAGGAUCACCCAUGUAAAUGGUCAGGAUAUUUACGUGCUUUAUGUAGAGAAGGGACCAUCGAGC |  |  | 286 | 30.9
27 | CCACGGUAUGUAGGAUAUGCAUAGCAUUGCUAAAAAGAAGGACAUGAGGAUCACCCAUGUAUGUAUUCCAUACUAAUCCCGUGC | 8.98 | 8.06 |  | 
28 | UGGAUGGUAUGAGGAUAUGCGCGCGAAACGCGCGCAGAAGGCAUGUCAAUAGACAUGAGGAUCACCCAUGUAUUAUCUAUCCAA |  |  | 203 | 14.8
29 | AGGUGACAUGAGGAUCACCCAUGUCAGGAUAUAUACACCGCCGGCGUGAAGCCGGCGGAUAGAAGGGACAAAAU | 17.1 | 21.3 |  | 
30 | CCGAGAUGUGCAGGAUAUCAGGAUACGGUCCGCUGAGAAGGGCACAUGAGGAUCACCCAUGUGUGCGCAUAGGUGAAAGGCUUU | 285 | 154 |  | 
31 | GGAAUAGCAUGAGGAUAUGCUGGAGUUUAGACAGCAGAAGGCAUGUCAUAAGACAUGAGGAUCACCCAUGUAAUUACAAUACCA |  |  | 102 | 11.7
32 | ACUAAGGAGGUAGGAUAUUGUGUGGUGGCCGGGCUCCCACGGCGAGCGGCACAAGAAGGAUCCCUACAUGAGGAUCACCCAUGU |  |  | 24 | 16.4
33 | CUCACUCCAAAGAGCGCGUCUGCCUGAGAAGGGUGCUAAUUAAUUACAUGAGGAUCACCCAUGUCACAGGAUAUCAGGGUCGCU |  |  | 622 | 230
34 | AAUCUUUUUAUGGGAUUACAAUAUGAGGAUAUCAUUCAUUUAUACAUGAGGAUCACCCAUGUUACUGAGAAGGCAUAUAUAAUA |  |  |  | 11
35 | AGGAAACAUGAGGAUCACCCAUGUAAAGAUGGGCGAGGAUAUCGAAAGAAAAGAAAGAAACGAGAAGGCGCAAAAG |  |  | 305 | 72.1
36 | CUUUUGUGAGGAUAUUGGUAGUAAAUGAAUAAAAUUAUUACCGAGAAGGUACAUGAGGAUCACCCAUGUUCCUC | 19.4 | 27.9 |  | 
37 | AAAUAGCGAGGAUAUACAUGAGGAUCACCCAUGUGGACUGAUGUCGCGUGAUUCAGUGGUAGAAGGUGCUCAAA | 45.4 | 76.3 |  | 
38 | GUGUCUAACUAGAAGGCCGAUAGCAAAGCUAUCGGAGGAUAUGGGUUCCGGAAACGGACAUGAGGAUCACCCAUGUGGCACAAA |  |  | 103 | 13.8
39 | CUCAUGAGAGGAUAUACAUGAGGAUCACCCAUGUGGUUAUCUCCUCGGGCUCCAUUACGUAGAAGGCUCAUUUG | 33.9 | 90.6 |  | 
40 | AGCGAACAUGAGGAUCACCCAUGUGAAAAACAUAGAGGAUAUGUCGCAUGAGUGUAAAAGACAGAAGGCUAUCGCA |  |  | 225 | 54.8
41 | CCUACCAUCACAGGAUAUGCUAUCCUUUGGGUAGCAGAAGGGUGAUAACAUGAGGAUCACCCAUGUGGUAGGCCCGGUGACGGG |  |  | 768 | 227
42 | CUCUUGUAAGGAUAUGCUGCUCGUCACGAAAGUGAUGAGUAGCAGAAGGUACAUGAGGAUCACCCAUGUAAAUA | 111 | 34.9 |  | 
